Assay results from the array DNA melting data of Ke et al. (doi:10.1101/2024.01.08.574731).

What was measured:
[1] = folding enthalpy; higher = less favourable; fluorescence melt of hairpins on a sequencing array, two-state fit; settings: sodium 0.088 M
Method in brief: (§1)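 On a sequenced MiSeq flow cell, library hairpins with annealed Cy3 and quencher oligos were imaged for Cy3 fluorescence in 2.5 °C steps up to 60 °C, in 50 mM Na-HEPES pH 8.0, 25 mM NaCl. Normalisation used pre-quench Cy3 and control constructs. Bootstrapped two-state fits gave melting temperature and folding enthalpy, combined by inverse variance across four replicates and with fitted temperatures raised by 9.35 °C to match UV melts.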

[2] = melting temperature; fluorescence melt of hairpins on a sequencing array, two-state fit, raised by 9.35 °C to match UV melts; settings: sodium 0.088 M
Method in brief: as §1

Row | Sequence | folding enthalpy [1] [kcal/mol] | Tm [2] [°C]
1 | ATCATGAAAATGAT (((((....))))) | -13.8 | 38.5
2 | GATCGATGCATCGATC ((((((....)))))) | -46.9 | 59.7
3 | GTAGGCGAAAGCCATAC ((((((....))).))) | -11.2 | 43.8
4 | CGTAGGAAACTACG (((((....))))) | -21 | 48.2
5 | GATCAGGGGGCTGATC ((((((....)))))) | -38.3 | 49.7
6 | GATCGGCGTCCGATC ((((((...)))))) | -40.5 | 56.4
7 | GCTATTGAAAAATAGC ((((((....)))))) | -31.2 | 49.5
8 | GCCCCAGGAAACTAGGGC ((((.((....)).)))) | -29.1 | 46.4
9 | GATCTGGCTTCAGATC ((((((....)))))) | -37.8 | 50.6
10 | GGTACCGAAAGGTAACC ((((((....))).))) | -26.9 | 53.4
11 | GGTTACACGAAAGTGACC (((..(((....)))))) | -16.6 | 35.5
12 | GTGGGAGAAATCCCAC ((((((....)))))) | -28.3 | 58.8
13 | GGATGCGAAAGCAGATCC ((((((....)))..))) | -16.1 | 45.6
14 | GATCACGAAAGTGAATC ((((((....))).))) | -15.8 | 45.6
15 | GGTTGGGGAAACTCAACC (((((.(....).))))) | -38.4 | 51.1
16 | GATCGGACACCCGATC ((((((....)))))) | -41.5 | 54.7
17 | GCTTCGCGAAAGCCGAGC (((..((....))..))) | -18.5 | 41.7
18 | GCGAGTGGAAACACTCAC (.(((((....))))).) | -14 | 45.7
19 | GTGTGGGGAAACCTACGC (.((.((....)).)).) | -24.1 | 39.2
20 | GATCGGTGTCCGATC ((((((...)))))) | -32 | 58.3
21 | GTATGTGCGAAAGCATAC (((..(((....)))))) | -11.7 | 35
22 | GATCCGCGTACGGATC ((((((....)))))) | -35.3 | 60.4
23 | GTTGGACGAAAGTCGAAC (((.(((....))).))) | -16.8 | 49.1

Row | Sequence | folding enthalpy [1] [kcal/mol] | Tm [2] [°C]
24 | GCCTACCGAAAGGTTGGC (((.(((....))).))) | -35.4 | 62.5
25 | GGCAACGAAAGTTCGGCC ((((((....)))..))) | -25.2 | 44.4
26 | GCTTCAGGAAACTGAAGC (((((((....))))))) | -32.9 | 66
27 | GGTAGGGGAAACTCTGCC ((.((.(....).)).)) | -22.9 | 35.1
28 | GTATTTGAAAAAATAC ((((((....)))))) | -25.2 | 38.1
29 | GATCGAAGATTCGATC ((((((....)))))) | -35.5 | 51.4
30 | GCTACACGAAAGTGAGC (((.(((....)))))) | -19.2 | 49.4
31 | GTCCGTGGAAACATGGGC (.((.((....)).)).) | -24.9 | 44.9
32 | GCTCTGCGAAAGCTGAGC ((((.((....)).)))) | -41.2 | 68.3
33 | GACTGGGGAAACCTAGTC ((((.((....)).)))) | -32.8 | 47.8
34 | GTGTGCGAAAGCACGCAC ((((((....)))..))) | -9.49 | 61.1
35 | GGGGAGGGAAACCTCTCC ((.((((....)))).)) | -34.1 | 51.8
36 | CGGGACGGAAACGTTCCG (((.(((....))).))) | -37.8 | 59.4
37 | GTGTTTCGAAAGAACCAC (((.(((....))).))) | -30.7 | 43
38 | GCGGAGCGAAAGCACTGC ((.(.((....)).).)) | -12.7 | 50
39 | GATTCCGAAAGGAATATC ((((((....)))..))) | -17.4 | 46.6
40 | GATCCTTACCAGGATC ((((((....)))))) | -33.6 | 52.1
41 | GATCCGAAAGCGGATC ((((((....)))))) | -34 | 53.1
42 | GATAGCGGAAACGCTACC (.(((((....))))).) | -12.1 | 40.4
43 | GTAAGTCGAAAGACCTAC (((.(((....))).))) | -17 | 35.7
44 | CGTTCGGAAACGAGTACG ((((((....)))..))) | -18.8 | 35.9
45 | GCCCTTGGAAACAGGGGC ((((.((....)).)))) | -41.4 | 54.4
46 | GAATTTGGAAACAAATTC (((((((....))))))) | -45.1 | 52
